Experimental data: ChEMBL document CHEMBL2169766 (J Med Chem, 2012)

Columns and labels:
[1] = target: T1, 5-hydroxytryptamine receptor 3A (Homo sapiens, UniProt P46098); test: Displacement of [3H]granisetron from 5HT3A receptor expressed in HEK293 cells after 24 hrs by scintillation counting in presence of quipazine; assay type: cell-based
T1 sequence (P46098 whole entry): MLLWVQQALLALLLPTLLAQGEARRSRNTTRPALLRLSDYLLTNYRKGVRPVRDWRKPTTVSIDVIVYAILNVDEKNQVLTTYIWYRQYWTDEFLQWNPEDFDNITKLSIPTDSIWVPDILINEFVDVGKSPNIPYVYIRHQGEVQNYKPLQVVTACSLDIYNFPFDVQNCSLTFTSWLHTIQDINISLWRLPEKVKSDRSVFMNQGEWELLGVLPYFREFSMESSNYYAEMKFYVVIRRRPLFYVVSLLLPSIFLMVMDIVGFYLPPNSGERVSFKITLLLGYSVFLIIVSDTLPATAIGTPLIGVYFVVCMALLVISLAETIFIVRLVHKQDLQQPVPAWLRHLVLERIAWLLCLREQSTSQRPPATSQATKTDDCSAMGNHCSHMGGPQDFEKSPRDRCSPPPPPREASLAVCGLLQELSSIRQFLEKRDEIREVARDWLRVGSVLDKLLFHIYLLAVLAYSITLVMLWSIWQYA
Method in brief: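 Nonspecific binding defined with 1 mM quipazine. At least 24 h at 4 °C, GF/B filtration (0.3% PEI presoaked), scintillation counting. Hill-equation fit; Ki from IC50 via Cheng-Prusoff. At least three separate transfection plates.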

[2] = system: HEK293; test: Selectivity ratio for recombinant human 5HT2C receptor expressed in HEK-293 cells to 5HT3A receptor expressed in HEK293 cells; assay type: cell-based
[3] = system: HEK293; test: Selectivity ratio for recombinant human 5HT1A receptor expressed in HEK-293 to 5HT3A receptor expressed in HEK293 cells; assay type: cell-based
[4] = target: T2, 5-hydroxytryptamine receptor 1A (Homo sapiens) (UniProt P08908); test: Displacement of [3H]8-OH-DPAT from recombinant human 5HT1A receptor expressed in HEK-293 cells at 0.1 uM after 60 mins; assay type: cell-based; conditions: HEK293
T2 sequence (whole entry): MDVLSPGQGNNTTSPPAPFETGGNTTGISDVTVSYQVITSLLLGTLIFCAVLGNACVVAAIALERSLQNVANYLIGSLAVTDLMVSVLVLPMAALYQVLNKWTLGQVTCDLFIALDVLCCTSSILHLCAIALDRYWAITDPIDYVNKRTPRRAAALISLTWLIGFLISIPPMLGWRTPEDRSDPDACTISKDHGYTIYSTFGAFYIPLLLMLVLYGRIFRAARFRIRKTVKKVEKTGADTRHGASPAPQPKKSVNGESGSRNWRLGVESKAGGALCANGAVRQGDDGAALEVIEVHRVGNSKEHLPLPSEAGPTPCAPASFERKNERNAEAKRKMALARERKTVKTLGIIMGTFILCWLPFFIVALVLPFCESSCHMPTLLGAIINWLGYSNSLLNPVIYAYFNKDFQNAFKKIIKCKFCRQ
Method in brief: (§1)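 Single-point radioligand competition binding at an external contract lab. Reported as percent inhibition of control specific binding: 100 − (measured specific binding / control specific binding) × 100.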

[5] = target: 5-hydroxytryptamine receptor 1D (Rattus norvegicus) (UniProt P28565); test: Displacement of [3H]serotonin from recombinant rat 5HT1D receptor expressed in CHO cells at 0.1 uM after 60 mins; assay type: cell-based; method in brief: as §1
[6] = target: 5-hydroxytryptamine receptor 4 (Homo sapiens) (UniProt Q13639); test: Displacement of [3H]GR113808 from recombinant human 5HT4E receptor expressed in CHO cells at 0.1 uM after 60 mins; assay type: cell-based; method in brief: as §1
[7] = system: HEK293; test: Selectivity ratio for 5HT1B receptor in rat cerebral cortex to 5HT3A receptor expressed in HEK293 cells; assay type: cell-based
[8] = target: 5-hydroxytryptamine receptor 7 (Homo sapiens) (UniProt P34969); test: Displacement of [3H]LSD from recombinant human 5HT7 receptor expressed in CHO cells at 0.1 uM after 120 mins; assay type: cell-based; method in brief: as §1
[9] = system: HEK293; test: Selectivity ratio for recombinant human nACH alpha4beta2 receptor expressed in SH-SY5Y cells to 5HT3A receptor expressed in HEK293 cells; assay type: cell-based
[10] = target: Neuronal acetylcholine receptor subunit alpha-7 (Homo sapiens) (UniProt P36544); test: Displacement of [3H]epibatidine from recombinant human nACH alpha7 receptor expressed in HEK-293 cells at 0.1 uM after 120 mins; assay type: cell-based; conditions: HEK293
[11] = target: 5-hydroxytryptamine receptor 1B (Rattus norvegicus) (UniProt P28564); test: Displacement of [125I] CYP from 5HT1B receptor in rat cerebral cortex at 0.1 uM after 120 mins; assay type: tissue-based; method in brief: as §1
[12] = system: HEK293; test: Selectivity ratio for recombinant human nACH alpha7 receptor expressed in HEK-293 cells to 5HT3A receptor expressed in HEK293 cells; assay type: cell-based
[13] = system: HEK293; test: Selectivity ratio for recombinant human 5HT2C receptor expressed in HEK-293 to 5HT3A receptor expressed in HEK293 cells; assay type: cell-based
[14] = species: Rattus norvegicus; test: Displacement of [3H]strychnine from glycine receptor in rat spinal cord at 0.1 uM after 15 mins; method in brief: as §1
[15] = target: GABA-A receptor; alpha-1/beta-2/gamma-2 (Homo sapiens) (UniProt P14867+P47870+P18507); test: Displacement of [3H]muscimol from recombinant human GABAA alpha1beta2gamma2 receptor expressed in CHO cells at 0.1 uM after 120 mins; assay type: cell-based; method in brief: as §1
[16] = system: HEK293; test: Selectivity ratio for recombinant human GABAA alpha1beta2gamma2 receptor expressed in CHO cells to 5HT3A receptor expressed in HEK293 cells; assay type: cell-based
[17] = target: Neuronal acetylcholine receptor; alpha4/beta2 (Homo sapiens) (UniProt P17787+P43681); test: Displacement of [3H]cytisine from recombinant human nACH alpha4beta2 receptor expressed in SH-SY5Y cells at 0.1 uM after 120 mins; assay type: cell-based; method in brief: as §1
[18] = target: 5-hydroxytryptamine receptor 2B (Homo sapiens) (UniProt P41595); test: Displacement of [125I] +/- DOI from recombinant human 5HT2B receptor expressed in CHO cells at 0.1 uM after 60 mins; assay type: cell-based; method in brief: as §1
[19] = system: HEK293; test: Selectivity ratio for recombinant human 5HT4E receptor expressed in CHO cells to 5HT3A receptor expressed in HEK293 cells; assay type: cell-based
[20] = target: T3, 5-hydroxytryptamine receptor 2C (Homo sapiens) (UniProt P28335); test: Displacement of [125I] +/- DOI from recombinant human 5HT2C receptor expressed in HEK-293 cells at 0.1 uM after 60 mins; assay type: cell-based; conditions: HEK293; method in brief: as §1
T3 sequence (whole entry): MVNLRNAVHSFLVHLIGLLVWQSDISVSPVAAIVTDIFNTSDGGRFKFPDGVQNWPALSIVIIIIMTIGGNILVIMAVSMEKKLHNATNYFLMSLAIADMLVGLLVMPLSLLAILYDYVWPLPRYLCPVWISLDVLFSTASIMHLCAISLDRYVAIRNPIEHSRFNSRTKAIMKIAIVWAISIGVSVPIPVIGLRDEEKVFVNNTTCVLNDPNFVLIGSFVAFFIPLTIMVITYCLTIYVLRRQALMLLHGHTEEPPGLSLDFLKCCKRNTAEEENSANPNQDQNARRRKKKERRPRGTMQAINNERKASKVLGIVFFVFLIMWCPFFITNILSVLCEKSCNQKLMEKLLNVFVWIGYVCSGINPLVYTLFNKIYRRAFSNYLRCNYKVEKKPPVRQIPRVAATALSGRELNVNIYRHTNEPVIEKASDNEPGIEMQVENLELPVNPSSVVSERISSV

[21] = target: 5-hydroxytryptamine receptor 2A (Homo sapiens) (UniProt P28223); test: Displacement of [125I] +/- DOI from recombinant human 5HT2A receptor expressed in HEK-293 cells at 0.1 uM after 60 mins; assay type: cell-based; conditions: HEK293; method in brief: as §1
[22] = system: HEK293; test: Selectivity ratio for recombinant human 5HT6 receptor expressed in CHO cells to 5HT3A receptor expressed in HEK293 cells; assay type: cell-based
[23] = system: HEK293; test: Selectivity ratio for recombinant rat 5HT1D receptor expressed in CHO cells to 5HT3A receptor expressed in HEK293 cells; assay type: cell-based
[24] = target: 5-hydroxytryptamine receptor 6 (Homo sapiens) (UniProt P50406); test: Displacement of [3H]LSD from recombinant human 5HT6 receptor expressed in CHO cells at 0.1 uM after 120 mins; assay type: cell-based; method in brief: as §1
[25] = system: HEK293; test: Selectivity ratio for recombinant human 5HT7 receptor expressed in CHO cells to 5HT3A receptor expressed in HEK293 cells; assay type: cell-based
[26] = system: HEK293; test: Selectivity ratio for recombinant human 5HT2A receptor expressed in HEK-293 cells to 5HT3A receptor expressed in HEK293 cells; assay type: cell-based
[27] = system: HEK293; test: Selectivity ratio for glycine receptor in rat spinal cord to 5HT3A receptor expressed in HEK293 cells; assay type: cell-based

Chain of 5-hydroxytryptamine receptor 2A (Homo sapiens) (P28223 whole entry): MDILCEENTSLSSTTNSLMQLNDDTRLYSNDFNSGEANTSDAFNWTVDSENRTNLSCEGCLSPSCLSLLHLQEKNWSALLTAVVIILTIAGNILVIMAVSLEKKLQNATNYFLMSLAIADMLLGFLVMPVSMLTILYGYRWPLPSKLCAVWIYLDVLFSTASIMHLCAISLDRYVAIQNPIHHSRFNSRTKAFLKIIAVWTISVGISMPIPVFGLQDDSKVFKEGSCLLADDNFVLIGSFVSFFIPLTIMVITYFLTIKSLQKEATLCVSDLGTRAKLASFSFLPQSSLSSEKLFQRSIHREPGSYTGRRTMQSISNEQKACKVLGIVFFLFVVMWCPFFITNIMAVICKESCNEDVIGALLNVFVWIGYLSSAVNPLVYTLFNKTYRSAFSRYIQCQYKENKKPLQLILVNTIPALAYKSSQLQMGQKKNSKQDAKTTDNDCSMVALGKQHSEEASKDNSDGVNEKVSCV
Chain of 5-hydroxytryptamine receptor 2B (Homo sapiens) (P41595 whole entry): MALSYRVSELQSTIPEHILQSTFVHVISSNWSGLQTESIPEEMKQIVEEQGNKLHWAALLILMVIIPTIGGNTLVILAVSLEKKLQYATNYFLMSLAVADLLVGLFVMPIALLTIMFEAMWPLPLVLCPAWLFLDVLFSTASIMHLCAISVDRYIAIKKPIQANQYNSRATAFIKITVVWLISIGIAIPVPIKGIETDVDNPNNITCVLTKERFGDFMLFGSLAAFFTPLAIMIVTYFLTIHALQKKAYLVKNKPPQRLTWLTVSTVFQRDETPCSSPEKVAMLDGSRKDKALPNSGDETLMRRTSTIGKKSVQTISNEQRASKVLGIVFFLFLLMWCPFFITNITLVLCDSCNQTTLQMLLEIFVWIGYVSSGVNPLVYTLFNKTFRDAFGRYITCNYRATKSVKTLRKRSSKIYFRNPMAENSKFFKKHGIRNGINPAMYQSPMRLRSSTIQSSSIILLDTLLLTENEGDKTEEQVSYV
Chain of 5-hydroxytryptamine receptor 1B (Rattus norvegicus) (P28564 whole entry): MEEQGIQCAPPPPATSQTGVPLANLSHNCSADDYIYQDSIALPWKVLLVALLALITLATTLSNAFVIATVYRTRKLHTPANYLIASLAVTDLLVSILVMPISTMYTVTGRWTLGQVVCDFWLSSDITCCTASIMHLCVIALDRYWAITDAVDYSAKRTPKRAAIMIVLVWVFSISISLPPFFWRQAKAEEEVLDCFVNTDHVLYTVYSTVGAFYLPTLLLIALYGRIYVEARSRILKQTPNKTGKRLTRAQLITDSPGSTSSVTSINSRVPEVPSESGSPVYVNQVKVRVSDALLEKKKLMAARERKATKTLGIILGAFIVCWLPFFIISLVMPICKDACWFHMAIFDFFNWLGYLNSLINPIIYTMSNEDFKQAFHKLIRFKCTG
Chain of Neuronal acetylcholine receptor subunit alpha-7 (Homo sapiens) (P36544 whole entry): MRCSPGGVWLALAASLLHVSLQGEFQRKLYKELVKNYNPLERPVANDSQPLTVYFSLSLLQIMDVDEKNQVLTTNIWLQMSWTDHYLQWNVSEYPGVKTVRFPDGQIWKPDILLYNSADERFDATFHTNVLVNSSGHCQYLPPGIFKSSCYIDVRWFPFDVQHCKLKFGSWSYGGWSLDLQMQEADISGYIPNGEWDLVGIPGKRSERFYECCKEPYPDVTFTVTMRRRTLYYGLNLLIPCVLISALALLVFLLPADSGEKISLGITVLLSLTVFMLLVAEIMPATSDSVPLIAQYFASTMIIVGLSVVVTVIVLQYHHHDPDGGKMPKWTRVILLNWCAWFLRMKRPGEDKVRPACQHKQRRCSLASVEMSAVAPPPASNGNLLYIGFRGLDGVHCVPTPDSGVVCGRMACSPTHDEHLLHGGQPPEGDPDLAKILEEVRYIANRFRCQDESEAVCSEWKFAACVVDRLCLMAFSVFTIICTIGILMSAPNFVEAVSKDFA
Chain of 5-hydroxytryptamine receptor 1D (Rattus norvegicus) (P28565 whole entry): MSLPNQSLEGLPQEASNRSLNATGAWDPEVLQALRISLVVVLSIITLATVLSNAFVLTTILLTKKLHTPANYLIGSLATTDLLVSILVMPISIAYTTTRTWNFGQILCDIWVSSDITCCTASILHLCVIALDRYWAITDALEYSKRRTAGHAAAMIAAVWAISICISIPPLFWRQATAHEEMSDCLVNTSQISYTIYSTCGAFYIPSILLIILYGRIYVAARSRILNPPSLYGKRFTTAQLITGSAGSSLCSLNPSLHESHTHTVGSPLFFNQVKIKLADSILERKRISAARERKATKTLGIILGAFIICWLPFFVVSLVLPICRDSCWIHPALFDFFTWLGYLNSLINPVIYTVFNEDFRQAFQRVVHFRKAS
Chain of 5-hydroxytryptamine receptor 7 (Homo sapiens) (P34969 whole entry): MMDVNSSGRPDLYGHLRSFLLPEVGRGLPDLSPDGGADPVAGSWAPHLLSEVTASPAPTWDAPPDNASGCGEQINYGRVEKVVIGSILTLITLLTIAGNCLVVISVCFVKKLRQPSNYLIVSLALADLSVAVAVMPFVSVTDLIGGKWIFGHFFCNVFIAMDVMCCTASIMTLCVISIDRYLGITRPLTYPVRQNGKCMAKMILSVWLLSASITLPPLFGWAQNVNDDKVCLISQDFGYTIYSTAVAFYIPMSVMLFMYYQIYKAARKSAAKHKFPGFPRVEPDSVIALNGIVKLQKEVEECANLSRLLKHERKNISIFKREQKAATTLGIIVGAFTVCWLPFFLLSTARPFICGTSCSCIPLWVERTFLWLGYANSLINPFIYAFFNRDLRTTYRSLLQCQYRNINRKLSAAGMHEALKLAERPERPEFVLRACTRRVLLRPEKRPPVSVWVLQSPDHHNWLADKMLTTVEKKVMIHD
Chain of 5-hydroxytryptamine receptor 4 (Homo sapiens) (Q13639 whole entry): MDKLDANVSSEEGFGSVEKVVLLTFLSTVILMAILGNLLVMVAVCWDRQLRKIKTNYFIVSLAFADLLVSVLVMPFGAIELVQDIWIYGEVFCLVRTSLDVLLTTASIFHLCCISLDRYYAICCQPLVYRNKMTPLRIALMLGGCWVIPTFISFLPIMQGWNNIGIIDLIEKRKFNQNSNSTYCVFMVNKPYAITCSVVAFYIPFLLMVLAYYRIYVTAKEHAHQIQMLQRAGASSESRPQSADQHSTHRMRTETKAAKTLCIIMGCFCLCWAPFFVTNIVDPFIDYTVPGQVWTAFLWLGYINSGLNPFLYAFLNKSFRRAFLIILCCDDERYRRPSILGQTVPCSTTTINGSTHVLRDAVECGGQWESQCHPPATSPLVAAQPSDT
Chain of 5-hydroxytryptamine receptor 6 (Homo sapiens) (P50406 whole entry): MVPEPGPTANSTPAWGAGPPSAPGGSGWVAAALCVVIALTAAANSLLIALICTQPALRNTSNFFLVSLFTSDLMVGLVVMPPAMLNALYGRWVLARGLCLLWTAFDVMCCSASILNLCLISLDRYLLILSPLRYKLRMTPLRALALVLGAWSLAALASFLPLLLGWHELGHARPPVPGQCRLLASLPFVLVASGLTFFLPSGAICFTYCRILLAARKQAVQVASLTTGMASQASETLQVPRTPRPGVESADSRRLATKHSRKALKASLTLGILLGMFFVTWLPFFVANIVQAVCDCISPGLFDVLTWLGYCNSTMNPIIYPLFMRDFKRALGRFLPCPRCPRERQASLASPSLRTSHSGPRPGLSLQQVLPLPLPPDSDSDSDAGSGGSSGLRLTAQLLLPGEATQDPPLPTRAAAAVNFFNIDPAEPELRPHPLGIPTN

## CNc1nc(N2CC3CCCNC3C2)nc2ccc(Cl)cc12 (stereo not drawn)
[1]
  Ki: 3550 nM

## CN1CCN(c2cnc3ccccc3n2)CC1
[1]
  Ki: 4.68 nM

## CNc1cc(N2CCN(C)CC2)nc2ccccc12
[1]
  Ki: 13.5 nM

## CN1CCN(c2nc(NCCO)c3cc(Cl)ccc3n2)CC1
[1]
  Ki: 14.8 nM

## CNc1nc(N2CCN(C)CC2)nc2ccc(Cl)cc12
[1]
  Ki: 1.12 nM

## CN1CCN(c2nc(NCCc3ccccc3)c3cc(Cl)ccc3n2)CC1
[1]
  Ki: 79.4 nM

## CN1CCN(c2nc(N)c3cc(Cl)ccc3n2)CC1
[1]
  Ki: 12 nM

## CN1CCN(c2ccc3ccccc3c2)CC1
[1]
  Ki: 537 nM

## CN1CCN(c2nc(N)c3ccccc3n2)CC1
[2]
  Selectivity ratio: 1000
[3]
  Selectivity ratio: 1000
[4]
  inhibition: < 15%
[5]
  inhibition: < 15%
[6]
  inhibition: < 15%
[7]
  Selectivity ratio: 1000
[8]
  inhibition: < 15%
[9]
  Selectivity ratio: 1000
[10]
  inhibition: 31%
[11]
  inhibition: < 15%
[12]
  Selectivity ratio: 1000
[13]
  Selectivity ratio: 1000
[14]
  inhibition: < 15%
[15]
  inhibition: < 15%
[16]
  Selectivity ratio: 1000
[17]
  inhibition: < 15%
[18]
  inhibition: 43%
[19]
  Selectivity ratio: 1000
[20]
  inhibition: < 15%
[21]
  inhibition: < 15%
[22]
  Selectivity ratio: 1000
[23]
  Selectivity ratio: 1000
[24]
  inhibition: < 15%
[25]
  Selectivity ratio: 1000
[26]
  Selectivity ratio: 1000
[1]
  Ki: 0.0513 nM
[27]
  Selectivity ratio: 1000

## CN1CCN(c2ccc3cccc(N)c3n2)CC1
[1]
  Ki: 331 nM

## CN1CCN(c2nc(NCC3CCCCC3)c3cc(Cl)ccc3n2)CC1
[1]
  Ki: 16600 nM

## CN1CCN(c2nc(NCc3ccccc3)c3cc(Cl)ccc3n2)CC1
[1]
  Ki: 13.8 nM

## CN1CCN(c2cc(N)c3ccccc3n2)CC1
[1]
  Ki: 1.45 nM

## CN1CCN(c2cc3ccccc3c(N)n2)CC1
[1]
  Ki: 219 nM

## CN1CCN(c2cnc3ccccc3c2)CC1
[1]
  Ki: 407 nM

## CN1CCN(c2ncc3ccccc3n2)CC1
[1]
  Ki: 1.35 nM

## CN1CCN(c2nc(NCc3ccc(N)cc3)c3cc(Cl)ccc3n2)CC1
[1]
  Ki: 2.69 nM

## CNc1nc(NCCC2CCN(C)C2)nc2ccc(Cl)cc12 (stereo not drawn)
[1]
  Ki: 11700 nM

## CNc1nc(N2CC(N(C)C)C2)nc2ccc(Cl)cc12
[1]
  Ki: 468 nM

## CN1CCN(c2nc(NCc3ccoc3)c3cc(Cl)ccc3n2)CC1
[1]
  Ki: 2.82 nM

## CNc1nc(N2CCN(C)CC2)cc2ccccc12
[1]
  Ki: 5.89 nM

## CN1CCN(c2nc(O)c3cc(Cl)ccc3n2)CC1
[1]
  Ki: 575 nM

## CC(C)Nc1nc(N2CCN(C)CC2)nc2ccc(Cl)cc12
[1]
  Ki: 166 nM

## CNc1nc(N2CCCN(C)CC2)nc2ccc(Cl)cc12
[1]
  Ki: 18.2 nM

## CNc1nc(N2CC[C@H](N)C2)nc2ccc(Cl)cc12
[1]
  Ki: 2340 nM

## CN1CCN(c2ccc3c(N)cccc3n2)CC1
[1]
  Ki: 204 nM

## CNc1nc(N2CCN(C)CC2)nc2ccccc12
[1]
  Ki: 2.95 nM

## CN1CCN(c2cc3ccccc3cn2)CC1
[1]
  Ki: 1.62 nM

## CN1CCN(c2ncc3cc(Cl)ccc3n2)CC1
[1]
  Ki: 7.41 nM

## CN1CCN(c2nc3ccccc3c(=O)[nH]2)CC1
[1]
  Ki: 46.8 nM

## CN1CCN(c2nc(N(C)C)c3cc(Cl)ccc3n2)CC1
[1]
  Ki: 6.61 nM

## CN1CCN(c2ccc3ccccc3n2)CC1
[1]
  Ki: 0.457 nM
